Assay results from ChEMBL document CHEMBL5331128, “Alicyclic Ring Size Variation of 4-Phenyl-2-naphthoic Acid Derivatives as P2Y14 Receptor Antagonists” (J Med Chem, 2023).

Columns and labels:
P2Y purinoceptor 14 = target: T1, P2Y purinoceptor 14 (Homo sapiens, UniProt Q15391); assay: Displacement of fluorescent tracer 4-(4-(1-(4-(1-(6-(3-carboxylato-4-(3-iminio-3H-xanthen-9-yl)benzamido)hexyl)-4,5-dihydro-1H-pyrrol-3-yl)butyl)piperidin-1-ium-4-yl)phenyl)-7-(4-(trifluoromethyl)phenyl)-2-naphthoate from human P2Y14R stably expressed in CHO cells by flow cytometry; type: cell-based
T1 sequence (Q15391 whole entry): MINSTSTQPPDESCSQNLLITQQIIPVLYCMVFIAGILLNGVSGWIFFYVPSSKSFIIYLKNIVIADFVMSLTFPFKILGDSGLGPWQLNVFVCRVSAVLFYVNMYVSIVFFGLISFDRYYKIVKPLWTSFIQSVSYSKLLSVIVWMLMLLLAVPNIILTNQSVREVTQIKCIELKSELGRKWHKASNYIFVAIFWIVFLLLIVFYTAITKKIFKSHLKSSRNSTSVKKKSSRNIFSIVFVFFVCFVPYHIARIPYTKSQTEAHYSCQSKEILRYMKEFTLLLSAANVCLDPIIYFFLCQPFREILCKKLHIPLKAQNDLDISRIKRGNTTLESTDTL
In short: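 Whole-cell competitive binding: CHO cells expressing hP2Y14R (or HEK-293 cells expressing mP2Y14R) incubated with AlexaFluor488-labelled antagonist tracer at 20 nM.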

[1] = Protein binding in mouse plasma assessed as bound fraction; type: ADME, cell-free
[2] = Protein binding in human plasma assessed as bound fraction; type: ADME, cell-free

SMILES: O=C(O)c1cc(-c2ccc([C@]3(O)[C@@H]4CNC[C@H]3C4)cc2)c2ccc(-c3ccc(C(F)(F)F)cc3)cc2c1
- IC50 (P2Y purinoceptor 14): 5.92 nM
- PPB [1]: 99.86%
- PPB [2]: 99.3%
